In ChEMBL document CHEMBL2311397, “Design and synthesis of cyclopropylamide analogues of combretastatin-A4 as novel microtubule-stabilizing agents” (J Med Chem, 2013):

How the values were obtained:
Tubulin (Homo sapiens) [1] = molecular target: T1, Tubulin (Homo sapiens) (UniProt P68371+Q9H4B7+P0DPH7+P68366+Q13509+Q71U36+P04350+Q3ZCM7+P07437+P68363+Q9BQE3+Q6PEY2+Q13885+Q9BVA1+Q9BUF5); assay: Activation of tubulin (unknown origin) polymerization at 10 uM; format: protein-complex assay
Outline: (§1)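 Purified brain tubulin (kit), final 3.0 mg/mL, in 80.0 mM PIPES sesquisodium pH 6.9, 2.0 mM MgCl2, 0.5 mM EGTA, 1 mM GTP, 10.2% glycerol; components prewarmed to 37 °C, reaction started by adding tubulin. A340 read each minute for 1 h. Single-point % stimulation used 10 μM compound; EC50 from 3.75, 7.5, 15, 30, 60 μM.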

SW480 = assay: Cytotoxicity against human SW480 cells after 48 hrs by MTT assay; format: functional, cell-based; conditions: Homo sapiens, SW480, 48 h
Outline: (§2)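 Log-phase cells (40000–50000 cells/mL) grown in DMEM with 10% fetal calf serum (5% CO2, 37 °C) and exposed 48 h to five concentrations, 3–5 replicates. Read-out was MTT with absorbance at 570 nm; IC50 reported as mean ± SD of three independent experiments. Resistant A549 and HeLa sublines were made by stepwise paclitaxel selection; resistance index = IC50(resistant)/IC50(sensitive).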

[2] = Cytotoxicity against human QGY cells after 48 hrs by MTT assay; format: functional, cell-based; outline: as §2
HeLa = assay: Cytotoxicity against human HeLa cells after 48 hrs by MTT assay; format: functional, cell-based; conditions: Homo sapiens, HeLa, 48 h; outline: as §2
K562 = assay: Cytotoxicity against human K562 cells after 48 hrs by MTT assay; format: functional, cell-based; conditions: Homo sapiens, K562, 48 h; outline: as §2
Tubulin = assay: (§3) Activation of tubulin (unknown origin) polymerization; format: protein-complex assay, Homo sapiens; outline: as §1
A549 [3] = assay: Cytotoxicity against human A549 cells after 48 hrs by MTT assay; format: functional, cell-based; conditions: Homo sapiens, A549, 48 h; outline: as §2
Tubulin (Homo sapiens) [4] = molecular target: T1, Tubulin (Homo sapiens); assay: as §3; format: protein-complex assay; outline: as §1
A549 [5] = assay: Cytotoxicity against paclitaxel-resistant human A549 cells after 48 hrs by MTT assay; format: functional, cell-based; conditions: A549, 48 h; outline: as §2
Mus musculus = assay: Toxicity in human A549 cells xenografted BALB/c nude mouse assessed as change in body weight at 30 mg/kg, ig; format: organism-based; parameters: dose 30 mg/kg, route intragastric; conditions: in vivo, po
Outline: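 Male BALB/c nude mice, 5 weeks old (18–20 g), implanted subcutaneously in the right armpit with A549 tumor fragments (3 mm3). On day 13, at 100–200 mm3, daily intragastric dosing began: 100 or 500 mg/kg test compound, or 30 mg/kg paclitaxel, in Tween-80 diluted with saline. Vehicle given ip. Tumor volume and body weight followed; n = 6; inhibition rate at day 16.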

Activity (Tubulin (Homo sapiens) [1]) | EC50 (Tubulin) | Activity (Tubulin (Homo sapiens) [4]) | Compound | IC50 (SW480) | IC50 ([2]; Homo sapiens, QGY, 48 h) | IC50 (HeLa) | IC50 (K562) | IC50 (A549 [3]) | IC50 (A549 [5]) | Activity (Mus musculus) | IC50 ([2]; qgy)
40.8% |  |  | CCOC(=O)C1(C(=O)NCCc2ccc(F)cc2)CC1c1cc(OC)c(OC)c(OC)c1 (cis isomer) |  |  |  |  |  |  |  | 
50% |  |  | CCOC(=O)C1(C(=O)Nc2cccc(Cl)c2)CC1c1cc(OC)c(OC)c(OC)c1 (stereo in doubt; cis) |  |  |  |  |  |  |  | 
31.5% | 14.3 µM |  | COc1cc([C@@H]2C[C@]2(CO)C(=O)Nc2ccccc2)cc(OC)c1OC | 33.3 µM | 51.3 µM | 32 µM | > 100 µM | 24.1 µM |  |  | 
79.3% | 5.83 µM | Dose-dependent effect | CCOC(=O)[C@]1(C(=O)NCc2ccc(C)cc2)C[C@H]1c1cc(OC)c(OC)c(OC)c1 | 36.4 µM | 32.1 µM | 28.5 µM | > 100 µM | 13.3 µM |  |  | 
50% |  |  | CCOC(=O)C1(C(=O)NCc2ccc(OC)cc2)CC1c1cc(OC)c(OC)c(OC)c1 (trans isomer) |  |  |  |  |  |  |  | 
245% | 1.23 µM |  | CC(=O)O[C@H]1C(=O)[C@@]2(C)[C@H]([C@H](OC(=O)c3ccccc3)[C@]3(O)C[C@H](OC(=O)[C@H](O)[C@@H](NC(=O)c4ccccc4)c4ccccc4)C(C)=C1C3(C)C)[C@]1(OC(C)=O)CO[C@@H]1C[C@@H]2O [PACLITAXEL] | 0.0121 µM | 0.0113 µM |  | 0.0157 µM | 0.0082 µM | 1.04 µM | Toxic | 
7.9% |  |  | CCOC(=O)C1(C(=O)Nc2ccc(F)cc2)CC1c1cc(OC)c(OC)c(OC)c1 (trans isomer) |  |  |  |  |  |  |  | 
25% |  |  | CCOC(=O)C1(C(=O)Nc2ccc(OC)cc2)CC1c1cc(OC)c(OC)c(OC)c1 (cis isomer) [listing 1 of 2 here] |  |  |  |  |  |  |  | 
23.2% |  |  | CCOC(=O)C1(C(=O)Nc2ccccc2)CC1c1cc(OC)c(OC)c(OC)c1 (cis isomer) |  |  |  |  |  |  |  | 
28.6% | 16.9 µM |  | CCOC(=O)[C@]1(C(=O)Nc2ccccc2Cl)C[C@H]1c1cc(OC)c(OC)c(OC)c1 | 25.6 µM | 28 µM | 42.4 µM | 20.7 µM | 13.4 µM |  |  | 
 |  |  | CCOC(=O)[C@]1(C(=O)NCc2ccc(C)cc2)C[C@@H]1c1cc(OC)c(OC)c(OC)c1 | > 100 µM | > 100 µM | > 100 µM | 20.4 µM | 34.9 µM |  |  | 
 |  |  | CCOC(=O)C1(C(=O)Nc2ccc(OC)cc2)CC1c1cc(OC)c(OC)c(OC)c1 (cis isomer) [listing 2 of 2 here] | 66.3 µM | 86.1 µM | 81.6 µM | > 100 µM | 61.4 µM |  |  | 
 |  |  | CCOC(=O)C1(C(=O)Nc2ccc(F)cc2)CC1c1cc(OC)c(OC)c(OC)c1 (cis isomer) | 46.7 µM |  | 62.4 µM | 63.7 µM | 22.4 µM |  |  | 79.1 µM
 |  |  | COc1cc([C@H]2C[C@@]2(CO)C(=O)NCc2ccc(C)cc2)cc(OC)c1OC | > 100 µM | > 100 µM | > 100 µM | > 100 µM | 63.8 µM |  |  | 
